Test results published in ChEMBL document CHEMBL4014306, “Pyrazolopyrimidines as Potent Stimulators for Transient Receptor Potential Canonical 3/6/7 Channels” (J Med Chem, 2017).

Assays:
[1] = molecular target: T1, Short transient receptor potential channel 4 (Mus musculus, UniProt Q9QUQ5); assay: Antagonist activity at mouse TRPC4beta expressed in HEK293 cells co-expressing MOR decrease in DAMGO-evoked intracellular calcium level by Fluo-8-AM dye-based fluorescence assay; type: cell-based
T1 sequence (Q9QUQ5 whole entry): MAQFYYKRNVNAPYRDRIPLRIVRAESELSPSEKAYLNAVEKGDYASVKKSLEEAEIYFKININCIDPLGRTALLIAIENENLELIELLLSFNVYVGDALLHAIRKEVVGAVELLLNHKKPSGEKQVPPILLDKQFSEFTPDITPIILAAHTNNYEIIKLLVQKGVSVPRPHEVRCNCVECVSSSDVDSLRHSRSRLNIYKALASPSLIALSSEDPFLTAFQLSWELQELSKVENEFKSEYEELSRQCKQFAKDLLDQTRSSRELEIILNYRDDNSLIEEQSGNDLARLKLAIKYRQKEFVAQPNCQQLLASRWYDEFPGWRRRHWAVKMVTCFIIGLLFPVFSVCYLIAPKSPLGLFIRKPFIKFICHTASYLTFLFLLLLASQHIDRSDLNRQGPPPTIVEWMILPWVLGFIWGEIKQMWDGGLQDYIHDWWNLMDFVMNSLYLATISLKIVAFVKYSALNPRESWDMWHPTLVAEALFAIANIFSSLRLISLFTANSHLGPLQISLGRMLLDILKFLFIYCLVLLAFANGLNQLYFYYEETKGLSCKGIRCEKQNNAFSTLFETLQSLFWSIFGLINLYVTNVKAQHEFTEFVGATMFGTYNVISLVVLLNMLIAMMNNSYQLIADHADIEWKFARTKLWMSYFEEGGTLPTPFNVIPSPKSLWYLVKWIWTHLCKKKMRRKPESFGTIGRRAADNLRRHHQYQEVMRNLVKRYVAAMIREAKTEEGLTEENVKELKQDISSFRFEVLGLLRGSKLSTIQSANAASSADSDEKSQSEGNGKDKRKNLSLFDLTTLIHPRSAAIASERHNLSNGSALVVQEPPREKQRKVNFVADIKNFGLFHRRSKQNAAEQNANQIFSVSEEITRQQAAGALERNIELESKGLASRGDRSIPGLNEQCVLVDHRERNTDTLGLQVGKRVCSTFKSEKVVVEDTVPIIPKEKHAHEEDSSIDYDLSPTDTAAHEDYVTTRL
How it was run: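 MOR/TRPC4β HEK293 cells loaded with Ca2+ dye. Compound given before 1 μM DAMGO. IC50 estimated from one experiment in triplicate.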

[2] = molecular target: T2, Short transient receptor potential channel 3 (Homo sapiens, UniProt Q13507); assay: Agonist activity at human TRPC3 expressed in HEK293 cells assessed as induction of membrane depolarization measured for 2.5 mins in presence of 0.5 mM Ca2+ by FLIPR membrane potential dye-based fluorescence assay; type: cell-based
T2 sequence (Q13507 whole entry): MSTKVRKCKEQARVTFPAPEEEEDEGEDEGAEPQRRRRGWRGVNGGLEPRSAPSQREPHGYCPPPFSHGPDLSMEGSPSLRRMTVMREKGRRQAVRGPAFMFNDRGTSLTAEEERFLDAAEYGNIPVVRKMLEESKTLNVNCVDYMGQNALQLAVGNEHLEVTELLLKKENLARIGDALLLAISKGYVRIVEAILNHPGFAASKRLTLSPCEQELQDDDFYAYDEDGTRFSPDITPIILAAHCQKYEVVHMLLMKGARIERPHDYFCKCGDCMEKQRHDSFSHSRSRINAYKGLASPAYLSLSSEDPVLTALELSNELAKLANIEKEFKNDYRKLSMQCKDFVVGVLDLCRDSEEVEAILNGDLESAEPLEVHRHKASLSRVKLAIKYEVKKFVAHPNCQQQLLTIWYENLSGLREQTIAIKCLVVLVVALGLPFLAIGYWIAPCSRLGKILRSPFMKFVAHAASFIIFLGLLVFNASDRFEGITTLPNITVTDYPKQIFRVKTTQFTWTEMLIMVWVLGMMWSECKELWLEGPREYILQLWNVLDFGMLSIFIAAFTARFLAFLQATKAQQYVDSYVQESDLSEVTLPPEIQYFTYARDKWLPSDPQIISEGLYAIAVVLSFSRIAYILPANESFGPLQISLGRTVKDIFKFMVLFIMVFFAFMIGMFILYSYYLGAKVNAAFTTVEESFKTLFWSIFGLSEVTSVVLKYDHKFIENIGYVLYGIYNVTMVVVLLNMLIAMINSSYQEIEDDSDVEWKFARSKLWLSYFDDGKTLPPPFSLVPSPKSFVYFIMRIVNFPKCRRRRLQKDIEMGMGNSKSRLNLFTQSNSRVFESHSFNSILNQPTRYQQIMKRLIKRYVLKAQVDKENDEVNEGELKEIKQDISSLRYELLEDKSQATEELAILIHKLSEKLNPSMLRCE
How it was run: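 HEK293 cells stably expressing human TRPC3, run on a FlexStation at 32 °C. Loaded with FMP dye, or Fluo-type Ca2+ dye with 2 mM probenecid. Extracellular NaCl/HEPES saline, pH 7.4, with 2 mM Ca2+ (standard) or 0.5 mM Ca2+. Read as F/F0. In 0.5 mM Ca2+, FMP EC50 from a Hill fit, n = 6.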

| IC50 [1] | EC50 [2] | SMILES |
| --- | --- | --- |
| Not Active | 138 nM | Cc1nn2c(O)cc(C3CCN(C(=O)OCc4ccccc4)CC3)nc2c1-c1ccc(Cl)cc1 |
| Not Active | – | CCOC(=O)N1CCC(c2cc(O)n3nc(C)c(-c4ccc(C(F)(F)F)cc4)c3n2)CC1 |
| Not Active | 236 nM | Cc1nn2c(O)cc(C3CCN(C(=O)OCc4ccccc4)CC3)nc2c1-c1ccc(F)cc1 |

| SMILES | IC50 [1] | EC50 [2] |
| --- | --- | --- |
| CCOC(=O)N1CCC(c2cc(O)n3nc(C)c(-c4ccc(F)cc4)c3n2)CC1 | Not Active | 450 nM |
